Experimental data from paper PMC12722729 (Scientific Reports, 2025).
“And” between values parts separate entries of the source, which are not always exact repeats. Identical values can stand only once. Like-named read-outs stand apart in the source and are kept apart here.

What was measured:
K562 cells = settings: cited from earlier work
Jurkat cells [1] = assay: Annexin V-FITC/propidium iodide labelling; type: cell-based, human; settings: 24 h, each compound at its IC50, mean ± SEM
In short: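 Cells were spun at 220 x g for 5 min at 4 °C and washed in chilled PBS. They were stained with Annexin V-FITC in binding buffer for 13 min at room temperature in the dark, then with PI for 2 min. Samples were diluted in binding buffer and analysed by flow cytometry.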

[2] = cited from earlier work
caspase-9 = assay: CaspGLOW active caspase staining, caspase-9; type: cell-based, human; settings: Jurkat, OC2 at IC50, 2 and 4 h
In short: (§1)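 Jurkat E6-1 cells in RPMI-1640 with 10% FBS at 1 × 10⁶ cells/mL were exposed to the test compound for 2 or 4 h. Cells were washed, resuspended in fresh medium and stained 1 h at 37 °C with a FITC-conjugated inhibitor: IETD-FMK (caspase-8), LEHD-FMK (caspase-9) or DEVD-FMK (caspase-3). After washing, cells were read by flow cytometry. Mean ± SEM of 3 replicates; ANOVA/Tukey versus untreated.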

WIL2-NS cells = assay: MTT cytotoxicity and selectivity index, WIL2-NS cells; type: cell-based, human; settings: IC50 WIL2-NS compared to IC50 Jurkat
cleaved-PARP = assay: Western blot, cleaved-PARP; type: cell-based, human; settings: Jurkat, OC2 at IC50, 0.5-6 h
In short: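 Jurkat cells (1 × 10⁶ cells/mL) were treated with the test compound at its IC50 for 0.5–6 h. Cells were washed in ice-cold PBS and lysed in RIPA, and lysates were cleared at 13500 rpm for 30 min at 4 °C; protein was measured by Bradford. 25 µg per lane was run on SDS-PAGE and transferred to PVDF. Membranes were blocked in 5% BSA/TBS-T for 1.5 h, given primary antibody overnight at 4 °C and HRP anti-rabbit for 1 h, and developed by ECL. β-actin served as loading control. Three independent replicates, arbitrary units, mean ± SEM.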

Jurkat cells [3] = assay: NAC pre-treatment followed by Annexin V-FITC/PI; type: cell-based, human; settings: 20 or 50 µM NAC 1 h, then OC2 at IC50 24 h
Jurkat cells [4] = assay: Cell cycle checkpoint analysis; type: cell-based, human; settings: OC2 at IC50, 2 and 4 h
caspase-3 = assay: CaspGLOW active caspase staining, caspase-3; type: cell-based, human; settings: Jurkat, OC2 at IC50, 4 h
In short: as §1

caspase-8 = assay: CaspGLOW active caspase staining, caspase-8; type: cell-based, human; settings: Jurkat, OC2 at IC50, 2 and 4 h
In short: as §1

Jurkat cells [5] = assay: DHE staining, intracellular ROS; type: cell-based, human; settings: OC2 at IC50, 1-6 h
Jurkat cells [6] = assay: MTT cytotoxicity assay, Jurkat cells; type: cell-based, human; settings: read-out: IC50 for Jurkat cell proliferation, 24 h
In short: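 Jurkat E6-1 cells were grown in RPMI-1640 with L-glutamine, 10% FBS and 1% penicillin-streptomycin at 37 °C and 5% CO2. The test compound was diluted 1:2 serially in medium from a top concentration of 10 or 5 µM. Cells at a final 1 × 10⁶ cells/mL were exposed for 24 h. MTT was added (final 0.45 mg/mL) for 4 h at 37 °C, formazan was dissolved in DMSO, and OD was read at 570 nm. IC50 was taken as 50% growth inhibition. Three independent experiments, mean ± SEM.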

p21 = assay: Western blot, p21; type: cell-based, human; settings: Jurkat, OC2 at IC50, 0.5-6 h
In short: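 Jurkat cells at 1 × 10⁶ cells/mL were treated for 0.5 to 6 h, then washed in ice-cold PBS and lysed in RIPA buffer (spun 13500 rpm, 30 min, 4 °C). Protein was measured by Bradford assay and 25 µg per lane run on SDS-PAGE, then transferred to PVDF. Blots were blocked in 5% BSA/TBS-T for 1.5 h, given primary antibody overnight at 4 °C and HRP anti-rabbit for 1 h, then detected by ECL. β-actin served as loading control; band intensity is in arbitrary units, n = 3.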

Jurkat cells [7] = assay: TMRE staining, mitochondrial membrane potential; type: cell-based, human

SMILES: CC(C)N(C(=S)[S][Sn]([c]1ccccc1)([c]1ccccc1)[c]1ccccc1)C(C)C [OC2, Triphenyltin(IV) diisopropyl dithiocarbamate]
- ROS levels, K562 (K562 cells; IC50 dose, 6 h): substantial elevation in ROS levels (p < 0.05)
- Apoptotic cells, K562 (K562 cells; at IC50 concentration): 57.1 ± 4.5%
- Cell cycle progression, K562 (K562 cells): blocking cell cycle progression at the S phase checkpoint
- Selectivity index (SI), K562 cells (K562 cells): 1
- IC50 (K562 cells; read-out: IC50 (inhibiting 50% of cell growth), K562 cells): 550 nM
- Percentage of apoptotic events (Jurkat cells [1]): 55.6 ± 5.0% and 55% and 55.6 ± 4.95%
- Predicted CaCo2 permeability / intestinal absorption ([2]; ADMETlab prediction): might possess good intestinal absorption
- Inhibition of major CYP450 enzymes (predicted) ([2]; in silico): predicted not to inhibit any major CYP450 enzymes
- Mutagenic and carcinogenic potential (predicted) ([2]; in silico): may lack mutagenic and carcinogenic potential
- P-gp substrate or inhibitor (predicted) ([2]; in silico): unlikely to be a substrate or inhibitor of P-gp
- Skin sensitization or liver injury (predicted) ([2]; in silico): might not cause skin sensitization or liver injury
- Cells with active caspase-9 (caspase-9): steadily increased from 2 to 4 h post-treatment
- Selectivity index (SI) (WIL2-NS cells): 5.5
- Cleaved-PARP protein expression (cleaved-PARP): marked rise (p < 0.05) at 6 h
- Apoptotic cells after NAC pre-treatment (Jurkat cells [3]): significantly decreased the number of apoptotic cells
- Cell cycle distribution (Jurkat cells [4]): halted the Jurkat cell cycle in the G0/G1 phase
- Caspase-3 positive cells (caspase-3): significant increase in caspase-3 positive cells
- Caspase-8 activation (caspase-8): remained unchanged compared to the control up to 4 h
- Intracellular ROS production (Jurkat cells [5]): time-dependent increase in ROS production
- IC50 (Jurkat cells [6]; MTT, mean ± S.E.M): 100 ± 10 nM
- p21 protein expression (p21): statistically significant (p < 0.05) at later time points (4 and 6 h)
- TMRE-negative cells (loss of ΔΨm) (Jurkat cells [7]; OC2 at IC50, 1 h): slight increase in TMRE-negative cells
- TMRE-negative cells (loss of ΔΨm) (Jurkat cells [7]; OC2 at IC50, 2 h): 33.0 ± 4.5%
- TMRE-negative cells (loss of ΔΨm) (Jurkat cells [7]; OC2 at IC50, 4 h): 37.4 ± 2.4%
- TMRE-negative cells (loss of ΔΨm) (Jurkat cells [7]; OC2 at IC50, 6 h): 43.2 ± 5.5%

SMILES: C=CCN(CC=C)C(=S)[S][Sn]([S]C(=S)N(CC=C)CC=C)([c]1ccccc1)[c]1ccccc1 [OC3, Diphenyltin(IV) diallyl dithiocarbamate]
- Percentage of apoptotic events (Jurkat cells [1]): 86.7 ± 2.9%
- Selectivity index (SI) (WIL2-NS cells): 0.42
- IC50 (Jurkat cells [6]; MTT, mean ± S.E.M): 2800 ± 130 nM

SMILES: COc1cc([C@@H]2c3cc4c(cc3[C@@H](O[C@@H]3O[C@@H]5CO[C@@H](C)O[C@H]5[C@H](O)[C@H]3O)[C@H]3COC(=O)[C@H]23)OCO4)cc(OC)c1O [ETO, Etoposide, reference compound]
- IC50 (Jurkat cells [6]; Homo sapiens, Jurkat): 870 ± 60 nM

SMILES: CCN(CC)C(=S)[S][Sn]([c]1ccccc1)([c]1ccccc1)[c]1ccccc1 [OC5, Triphenyltin(IV) diethyldithiocarbamate]
- Percentage of apoptotic events (Jurkat cells [1]): 73.4 ± 4.8%
- Selectivity index (SI) (WIL2-NS cells): 0.57
- IC50 (Jurkat cells [6]; MTT, mean ± S.E.M): 350 ± 10 nM

SMILES: CC(C)N(C(=S)[S][Sn]([S]C(=S)N(C(C)C)C(C)C)([c]1ccccc1)[c]1ccccc1)C(C)C [OC1, Diphenyltin(IV) diisopropyl dithiocarbamate]
- Percentage of apoptotic events (Jurkat cells [1]): 68.1 ± 4.2%
- Selectivity index (SI) (WIL2-NS cells): 0.37
- IC50 (Jurkat cells [6]; MTT, mean ± S.E.M): 7100 ± 600 nM

SMILES: C=CCN(CC=C)C(=S)[S][Sn]([c]1ccccc1)([c]1ccccc1)[c]1ccccc1 [OC4, Triphenyltin(IV) diallyl dithiocarbamate]
- Percentage of apoptotic events (Jurkat cells [1]): 84.5 ± 5.3%
- Selectivity index (SI) (WIL2-NS cells): 1
- IC50 (Jurkat cells [6]; MTT, mean ± S.E.M): 200 ± 10 nM
